Measurements reported in PubChem BioAssay.
Results filed as inconclusive are left out.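 Rule for the calls, unless noted: active = RAM network inhibition above 8.4% in each of two replicates, 3 SD over the compound average; inconclusive = above 8.4% inhibition in only one replicate; inactive = 8.4% inhibition or less in each replicate.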

What was measured:
[1] = S. cerevisiae growth inhibition in permissive medium (OD615), pilot counter-assay for S. cerevisiae lifespan shortening project, permissive growth control (AID 705;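 active = growth inhibition above 25% in both replicates, a cutoff set 3 SD above the mean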); settings: OD615, 24 h, at 10 µM, active compounds read high
In short: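 System – S. cerevisiae with engineered DeaD lifespan system · Buffer or medium – SC raffinose/galactose permissive medium · Schedule – cells pre-grown 4 h, then 24 h compound exposure, 30 °C humidified · Technique – culture turbidity as optical density at 615 nm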

[2] = S. cerevisiae growth inhibition in restrictive medium, OD615, pilot screen, restrictive growth control, yeast lifespan reduction project (AID 706;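 active = growth inhibition above a set limit, 3 SD over mean compound inhibition, in both replicates, cut at about 43% in these data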;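 note: modified DeaD lifespan yeast strain shifted to restrictive glucose medium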); settings: OD615, 48 h, at 10 µM, active compounds read high
In short: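 Material: engineered S. cerevisiae DeaD strain / Medium: glucose-based CSMM-D restrictive medium / Compound: single dose of 10 µM compound final, 0.25% DMSO / Timing: 4 h pre-incubation, 48 h exposure at 30 °C / Technique: OD615 absorbance reading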

[3] = doxorubicin toxicity protection in MRP-1 cells – H69AR cells, CellTiter-Glo, duplicate, MRP-1 activator project, pilot screen (AID 807;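 active = viability increase at or above a cutoff of the median across tested compounds plus 3 SD, cut at about 8.5% in these data, passing the limit was not always enough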;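 note: compound pretreatment 18-22 h then 72 h combined with doxorubicin; 0% = doxorubicin alone and 100% = vehicle without doxorubicin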); settings: H69AR viability with doxorubicin, CellTiter-Glo luminescence; at 10 µM; active compounds read high
[4] = viability of HCT116 without oncogenic beta-catenin – human colon tumor cells, pilot screen (AID 823;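 active = cell viability at or below a set limit in both duplicate runs, the limit being the all-compound median minus 4 SD, cut at about 23% in these data, passing the limit was not always enough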;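 note: 0% = wells killed by 20 µM Hyamine and 100% = untreated DMSO cell wells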); settings: HCT116 beta-catenin knockout viability, CellTiter-Glo, 60 h; at 10 µM; active compounds read low
[5] = viability of PTEN-null HCT116 cells – cell-based, HCT116 clonal line, CellTiter-Glo, pilot screen (AID 824;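 active = viability at or below 27.92% in each of two runs, the all-compound median minus 4 SD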;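 note: 0% = 20 µM Hyamine control and 100% = vehicle cell control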); settings: HCT116 PTEN-deleted viability, 60 h, at 10 µM, active compounds read low
[6] = RAM pathway blockade in budding yeast – dse1pr::URA3 reporter, 5-FOA selection, pilot screen (AID 869;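 active = inhibition over a set limit, the all-compound mean plus 3 SD, in both replicate runs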;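 note: 0% = DMSO wells with no growth and 100% = 10 µM 1-NA-PP1 with full growth; RAM network block rescues cells from 5-FOA so hits raise OD615 growth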); settings: S. cerevisiae dse1pr::URA3 5-FOA growth, OD615, 2 d; at 10 µM; active compounds read high; strain carries analog-sensitive mutant Cbk1 kinase
[7] = RAM signaling pathway blockade in yeast – S. cerevisiae, Pdr1DBD-CYC8 efflux-inhibited sensitized strain, primary screen (AID 1298);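 note: 0% = DMSO untreated cells without growth and 100% = 10 µM 1-NA-PP1 full growth; higher means more yeast growth rescued from 5-FOA killing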; settings: S. cerevisiae cbk1-as DSE1-URA3 strain, 5-FOA growth OD615, 2 d; at 50 µM; active compounds read high

CN1CCN(C(=O)c2cc3c(s2)-c2ccccc2S(=O)(=O)C3)CC1
inactive: growth inhibition [1] -2.05% | growth inhibition [2] -0.515% | viability increase [3] -1.76% | viability [4] 103% | viability [5] 98.5% | inhibition [6] 1.8% | RAM network inhibition [7] 0.72%

Cc1ccc(-c2nc(CS(=O)(=O)CC(=O)NCCCN3CCN(C)CC3)c(C)o2)cc1
inactive: growth inhibition [1] -9.1% | growth inhibition [2] -15.2% | viability increase [3] 0.53% | viability [4] 89.4% | viability [5] 94.7% | inhibition [6] 1.34% | RAM network inhibition [7] -0.16%

N#Cc1nc(COc2ccccc2F)oc1NCc1ccc(F)cc1
inactive: growth inhibition [1] -5.23% | growth inhibition [2] 6.15% | viability increase [3] -4.08% | viability [4] 92.1% | viability [5] 90.7% | inhibition [6] 0.39% | RAM network inhibition [7] 8.3%

O=C(COC(=O)c1ccccc1Oc1ccccc1)NCc1ccco1
inactive: growth inhibition [1] -7.67% | growth inhibition [2] -3.48% | viability increase [3] -6.02% | viability [4] 61.6% | viability [5] 67.1% | inhibition [6] 2.41% | RAM network inhibition [7] 2.24%

CCCCn1c(=O)[nH]c2ccccc21
inactive: growth inhibition [1] -4.76% | growth inhibition [2] -21.1% | viability increase [3] -1.44% | viability [4] 106% | viability [5] 104% | inhibition [6] 1.69% | RAM network inhibition [7] 2.05%

O=C(NC1CCCC1)C1C2C=CC3(CN(Cc4cccs4)C(=O)C13)O2 (stereo not drawn)
inactive: growth inhibition [1] -17.8% | growth inhibition [2] -17.1% | viability increase [3] -1.96% | viability [4] 94.8% | viability [5] 101% | inhibition [6] 0.615% | RAM network inhibition [7] 5%

Cc1cccc(C)c1Nc1nc2ccccc2o1
inactive: growth inhibition [1] -7.32% | growth inhibition [2] 11.5% | viability increase [3] -0.76% | viability [4] 93.3% | viability [5] 94.3% | inhibition [6] 1.97% | RAM network inhibition [7] -0.32%

Cc1cccc(-c2noc(CCc3ccccc3)n2)c1
inactive: growth inhibition [1] -13.3% | growth inhibition [2] -12% | viability increase [3] 0.39% | viability [4] 102% | viability [5] 98.1% | inhibition [6] 1.13% | RAM network inhibition [7] 2.14%

CN(Cc1ccccc1)C(=O)CCS(=O)(=O)c1ccc2c(c1)n(C)c(=O)c(=O)n2C
inactive: growth inhibition [1] -4.66% | growth inhibition [2] -4.58% | viability increase [3] 0.66% | viability [4] 95.7% | viability [5] 100% | inhibition [6] 1.23% | RAM network inhibition [7] 4.6%

Cc1cc(C(C)(C)C)ccc1OCCN(C)C
inactive: growth inhibition [1] -2.25% | growth inhibition [2] -9.14% | viability increase [3] 0.25% | viability [4] 94.2% | viability [5] 94.9% | inhibition [6] 1.58% | RAM network inhibition [7] 2.2%

O=C(NCc1ccc2c(c1)OCO2)Oc1ccccc1
inactive: growth inhibition [1] -1.34% | growth inhibition [2] 7.08% | viability increase [3] 0.33% | viability [4] 96.9% | viability [5] 101% | inhibition [6] 1.32% | RAM network inhibition [7] 2.53%

CC(=O)NCc1nc2ccccc2n1Cc1ccccc1F
inactive: growth inhibition [1] -7.66% | growth inhibition [2] -15.8% | viability increase [3] -0.31% | viability [4] 108% | viability [5] 104% | inhibition [6] 3.39% | RAM network inhibition [7] 2.03%

CCOc1ccccc1Nc1nnc(Cc2ccccc2Cl)c(=O)[nH]1
inactive: growth inhibition [1] -24.5% | growth inhibition [2] -19.1% | viability increase [3] -2.83% | viability [4] 90.7% | viability [5] 94.6% | inhibition [6] 0.115% | RAM network inhibition [7] 5.74%

Cn1cc(SCC(=O)NCC2CCCO2)c2ccccc21 (stereo not drawn)
inactive: growth inhibition [1] -3.53% | growth inhibition [2] 2.04% | viability increase [3] -2.67% | viability [4] 94.9% | viability [5] 93.2% | inhibition [6] 1.21% | RAM network inhibition [7] 0.31%

CCCCn1c(C(C)NC(=O)CC)nc2ccccc21 (stereo not drawn)
inactive: growth inhibition [1] -12.9% | growth inhibition [2] -3.19% | viability increase [3] -3.16% | viability [4] 92.2% | viability [5] 92.7% | inhibition [6] 0.01% | RAM network inhibition [7] -0.63%

O=C(NCc1ccccc1)c1ccc(/C=N/O)nc1
inactive: growth inhibition [1] -17.6% | growth inhibition [2] -5.67% | viability increase [3] -0.06% | viability [4] 98.2% | viability [5] 106% | inhibition [6] 2.25% | RAM network inhibition [7] 6.66%

CC(C)N(Cc1nc(-c2ccccc2)no1)C(=O)c1ccc(Cl)cc1
inactive: growth inhibition [1] -9.85% | growth inhibition [2] -12% | viability increase [3] 2.12% | viability [4] 80.7% | viability [5] 76.2% | inhibition [6] 3.25% | RAM network inhibition [7] 6.42%

CC1(C)CC(=O)C(C=NCCCN2CCOCC2)=C(O)C1
inactive: growth inhibition [1] -0.685% | growth inhibition [2] 0.465% | viability increase [3] -0.36% | viability [4] 97.6% | viability [5] 97% | inhibition [6] -0.16% | RAM network inhibition [7] -0.83%

O=C1c2ccccc2C(=O)N1Cc1nc2ccccc2c(=O)n1CCCn1ccnc1
inactive: growth inhibition [1] -3.57% | growth inhibition [2] 0.74% | viability increase [3] -1.98% | viability [4] 96.3% | viability [5] 101% | inhibition [6] 0.915% | RAM network inhibition [7] 4.3%
